Experimental data pooled from the literature.
Protocols differ between the studies behind these lines.
Target: Mitogen-activated protein kinase kinase kinase 1 (MAP3K1, Homo sapiens, UniProt Q13233)

SMILES | test | setting | remaining binding
O=C(c1ccc(Nc2ncc(Cl)c(-c3ccc(Cl)s3)n2)cc1)N1CCC(N2CCCC2)CC1 | binding, competition with immobilised ligand | 1 µM | 90%
CNC(=O)[C@@H]1CC[C@@H](n2c(-c3ccc4cnccc4c3)nc3ccc(C(=O)NCc4cccc(C(N)=O)c4)cc32)C1 | binding, competition with immobilised ligand | 1 µM | 95%
CNC(=O)Nc1ccc2c(c1)CC[C@@]21OC(=O)N(CC(=O)N(Cc2ccc(F)cc2)[C@@H](C)C(F)(F)F)C1=O | cell-free assay, competition with immobilised ligand | 1 µM | 68%
O=C(c1ccc(Nc2nccc(-c3cc4ccccc4s3)n2)cc1)N1CCC(N2CCCC2)CC1 | binding, competition with immobilised ligand | 1 µM | 98%
CO[C@@H](C)c1c(Nc2ccc([C@H](N(C)C(=O)C3CCS(=O)(=O)CC3)C(F)(F)F)cc2)cnc2cc(Cl)nn12 | cell-free assay, competition with immobilised ligand | 1 µM | 100%
CN(C)c1ncc(F)c(-c2cnn3ncccc23)n1 | binding | 1 µM | 80%
O=C(NCCCN1CCOCC1)c1ccc(Nc2ncc(Cl)c(-c3ccc(Cl)s3)n2)cc1 | binding, competition with immobilised ligand | 1 µM | 100%
C[C@H](NC(=O)c1cnc2n1[C@](C)(Cc1ccc(C#N)cc1)C(=O)N2c1cc(Cl)c(F)c(Cl)c1)C(=O)NC1(c2ccccn2)CC1 | cell-free assay, competition with immobilised ligand | 1 µM | 100%
COc1cnc(Nc2cccc(S(N)(=O)=O)c2)nc1N1CCN(c2ccccc2)C(=O)C1 | binding, competition with immobilised ligand | 1 µM | 96%
C[C@@H](c1ccc(-n2cnc3c(N)ncnc32)cc1)N1CCc2nn(C)c(Cc3ccccc3)c2C1=O | binding, competition with immobilised ligand | 0.1 µM | 60%
CNC(=O)c1ccc(Nc2ncc(C(F)(F)F)c(NCc3nccnc3N(C)S(C)(=O)=O)n2)cc1 | cell-free assay, competition with immobilised ligand | 0.1 µM | 100%
F[C@@H]1CCN(c2nccc(-c3cnn4ncccc34)n2)C1 | binding | 1 µM | 100%
Cc1cc(-n2nc(Cc3cc(F)cc(C(F)(F)F)c3)nc2C)ccc1C(N)=O | cell-free assay, competition with immobilised ligand | 1 µM | 100%
O=C(NCC1CCOCC1)c1n[nH]cc1NC(=O)c1c(F)cccc1F | binding, competition with immobilised ligand | 1 µM | 75%
COc1ccnn2ncc(-c3ccnc(N(C)C)n3)c12 | binding | 1 µM | 100%
Nc1ncc2c(n1)-c1c([nH]c3ccc(C#CC4CC4)cc13)CCCC2 | binding, competition with immobilised ligand | 1 µM | 97%
CN(C)c1nccc(-c2cnn3ncccc23)n1 | binding | 1 µM | 91%
CNC(=O)Nc1ccc2c(c1)[C@@]1(CC2)OC(=O)N(CC(=O)N(Cc2ccc(F)cc2)[C@@H](C)C(F)(F)F)C1=O | cell-free assay, competition with immobilised ligand | 1 µM | 95%
N[C@@H]1CCN(c2nccc(-c3cnn4ncccc34)n2)C1 | binding | 1 µM | 97%
O=C1NC(c2ccccn2)Sc2ccccc21 (stereo not shown) | cell-free assay, competition with immobilised ligand | 1 µM | 55%
C[C@@H]1CCN(c2nccc(-c3cnn4ncccc34)n2)C1 | binding | 1 µM | 85%
COc1ncc2cc3ccccc3nc2c1C#N | cell-free assay, competition with immobilised ligand | 5 µM | 99%
